# SENP6 inh: blocks the human protease SENP6. Recombinant SENP6 catalytic domain, aminoluciferin luminescence. inhibition, % at 10 µM. hit rate 1.8% among 330,000. AID 2599;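 active = inhibition above about 50% at the single tested dose, limit read from the data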;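 note: plate controls were DMSO wells with enzyme for no effect and DMSO wells lacking enzyme for full effect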
# SENP7 block: inhibitors of human SENP7 protease | hit rate 1.5% among 330,000 | recombinant SENP7, Z-RLRGG-aminoluciferin luminescence, 40 min | inhibition, % at 5 µM;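 active = inhibition above about 50% at the single test dose, limit read from the data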;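 note: plate controls were DMSO with enzyme for no effect and no enzyme buffer wells for full effect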
# Target sequence (Q9BQF6 706-1050 limits assumed): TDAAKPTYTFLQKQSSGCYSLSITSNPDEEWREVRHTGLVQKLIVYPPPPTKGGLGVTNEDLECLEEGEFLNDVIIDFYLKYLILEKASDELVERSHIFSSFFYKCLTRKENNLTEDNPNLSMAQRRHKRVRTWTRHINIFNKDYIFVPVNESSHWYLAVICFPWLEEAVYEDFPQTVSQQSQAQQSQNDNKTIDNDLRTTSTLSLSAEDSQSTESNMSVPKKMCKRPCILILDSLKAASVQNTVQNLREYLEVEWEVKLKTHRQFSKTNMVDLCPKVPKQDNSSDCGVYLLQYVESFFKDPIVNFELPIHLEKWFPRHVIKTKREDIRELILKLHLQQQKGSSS
# SENP8 block-1: blocks human SENP8 cleavage of Nedd8 substrate; hit rate 0.64% among 360,000; AID 602440; recombinant SENP8, Nedd8 substrate fluorescence; inhibition, % at 20 µM; Q96LD8; in the data active = inhibition mostly above about 40%, no sharp cut-off; inactive = mostly below about 27%
# SENP1 FRET inh: SENP1 (human) catalytic domain inhibition | inhibition, % at 10 µM | AID 624204 | recombinant SENP1 catalytic domain, CyPet-SUMO1-YPet FRET cleavage | hit rate 0.21% among 360,000 | Q9P0U3;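 active = inhibition at least 30% at 10 µM, raw YFP signal under a set limit, fluorescence ratio 0.5 to 1.5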;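 note: 0% = enzyme with DMSO and 100% = no enzyme wells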
#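 Assay system: hSENP1 catalytic domain, recombinant. Amount: SENP1 enzyme, 20 pM final. Schedule: 50 min reaction, RT, dark. Technique: FRET, CFP and YFP emission. Control set: no-enzyme wells low, DMSO-plus-enzyme wells high control.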
# SENP8 block-2: blocks the human protease SENP8 | Q96LD8 | purified SENP8, Z-RLRGG-aminoluciferin cleavage, luminescence | inhibition, % at 10 µM | hit rate 1.2% among 330,000 | AID 2540; in the data active = inhibition above about 50%
# SENP8 conf: confirmation of human SENP8 protease inhibitors. shares compounds with SENP7 block. inhibition, % at 12.5 µM. Recombinant SENP8, Z-RLRGG-aminoluciferin luminescence, 60 min. hit rate 40% among 6,200;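 active = mean inhibition across replicates above about 50%, limit read from the data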
# SENP6 confirm: confirmation of human SENP6 protease inhibitors | shares compounds with SENP7 block | recombinant SENP6, Z-RLRGG-aminoluciferin luminescence | inhibition, % at 12.5 µM | hit rate 58% among 6,200 | AID 488915
# SENP7 conf: human SENP7 inhibition, confirmed; shares compounds with SENP7 block; recombinant SENP7, Z-RLRGG-aminoluciferin luminescence, 40 min; inhibition, % at 12.5 µM; hit rate 69% among 6,200; AID 488917
# Casp3 select: caspase-3 inhibition (SENP selectivity assay) | purified caspase-3, Z-DEVD-aminoluciferin luminescence, 60 min | hit rate 60% among 6,200 | inhibition, % at 12.5 µM | shares compounds with SENP7 block;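 active = mean inhibition above about 50%, limit read from the data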;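 note: plate controls were enzyme with DMSO for no effect and wells without caspase-3 for full effect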
# Luc interf: counter-screen for SENP inhibitors: luminescence interference; shares compounds with SENP7 block; Pre-incubated SENP8/Z-RLRGG-aminoluciferin, luciferase luminescence interference; inhibition, % at 12.5 µM; hit rate 39% among 6,200;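 active = mean inhibition above about 50% when retested at one dose, limit read from the data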;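 note: plate controls were DMSO wells with completed reaction for no effect and substrate without enzyme for full effect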
# Starred values were filed as active, the others as inactive; i = inactive; · = no result shown. Hits are enriched below; roughly 2.5% of the tested compounds scored in any of these assays.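 Rule for the calls, unless noted: active = mean inhibition above about 50% in the one-dose retest (limit read from the data); inactive = the rest.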
SMILES,SENP6 inh,SENP7 block,SENP8 block-1,SENP1 FRET inh,SENP8 block-2,SENP8 conf,SENP6 confirm,SENP7 conf,Casp3 select,Luc interf
Cc1ccsc1/C=C1\CCc2ccccc2C1=O,94*,99*,14,0,96*,100*,101*,104*,100*,96*
COc1cccc(/C=N/Nc2nccnc2Cl)c1O,97*,100*,-12,2,96*,98*,99*,102*,98*,88*
Nc1ncc(Br)cc1N=Cc1ccccc1,72*,17,27,16,28,12,9,19,18,14
COCc1cc(C)nc(SCc2ccc([N+](=O)[O-])cc2)c1C#N,-39,-12,-5,0,-4,·,·,·,·,·
Cc1cc(C)cc(OCC(=O)O/N=C(\N)c2ccccn2)c1,-20,7,17,2,-6,·,·,·,·,·
CC(=O)c1ccc(-c2nc3ccccc3n2C)o1,49,31,-402,-5,18,·,·,·,·,·
O=C(O)CSCC(=O)Nc1ccc(-c2nc3ccccc3s2)cc1,94*,92*,-439,-22,92*,96*,96*,101*,96*,96*
O=C(O)c1ccc(N/N=C/c2cn(Cc3ccc(F)cc3)c3ccccc23)cc1,52*,23,-431,-8,61*,7,72*,75*,8,12
C(=N\Nc1ncnc2ccccc12)/c1ccccc1,47,66*,10,1,39,62*,59*,85*,69*,68*
COc1ccc(C2=NN(CN3C(=O)C(=O)c4ccccc43)C(c3ccc(C)cc3)C2)cc1 (centres undefined),-1,-9,7,-6,-7,·,·,·,·,·
COc1cc(OC)cc(-c2cc3ccc(OC)cc3cn2)c1,99*,100*,-304,0,97*,100*,101*,104*,99*,98*
CCc1cc2cc(C(=O)Nc3ccc(F)cc3)sc2s1,48,79*,13,3,18,5,12,-3,11,-6
CCCOc1cccc(C(=O)NC(=S)Nc2ccccc2)c1,35,17,1,2,11,·,·,·,·,·
COc1ccc(-c2cc(=O)c3c(O)cc(O)cc3o2)cc1,84*,85*,25,2,68*,24,52*,64*,75*,17
C[C@H](CO)N1C[C@H](C)[C@@H](CN(C)S(C)(=O)=O)OCc2cnnn2CCCC1=O,·,·,-19,2,·,·,·,·,·,·
COc1ccc(NC(=O)C2Cc3c(-c4cccc(C(N)=O)c4)ccnc3O2)cn1 (centres undefined),·,·,21,1,·,·,·,·,·,·
Cc1cccc(C(=O)n2c(=S)nc3cc(C)ccn32)c1,75*,81*,-20,0,58*,63*,72*,87*,46,30
Cc1ccc(C(=O)N2CCC(N3CCC(C(=O)N4CCOCC4)CC3)CC2)cc1,·,·,18,-1,·,·,·,·,·,·
O=S1(=O)N=C(Nc2nc3c(s2)CCCC3)c2ccccc21,86*,76*,9,2,77*,83*,78*,94*,86*,52*
Cc1ccc(/C(N)=N/OC(=O)c2cccc(F)c2)cc1,61*,76*,19,0,29,32,49,83*,61*,48
CCCCONc1ncnc2nonc12,-10,5,10,1,-5,·,·,·,·,·
O=C(N/N=C/c1ccsc1)c1ccccn1,30,24,12,1,21,·,·,·,·,·
CCOc1ccc(C(=O)NC(C(=O)N2CCC2)C(C)C)cc1 (centres undefined),-9,8,13,-1,-1,·,·,·,·,·
O=C1CC(C(=O)N2CCc3ccccc32)CN1c1cccc(C(F)(F)F)c1 (centres undefined),-17,3,11,0,-2,·,·,·,·,·
